Measurements as given in ChEMBL document CHEMBL1123501, “Inactivation of leukocyte elastase by aryl azolides and sulfonate salts. Structure-activity relationship studies” (J Med Chem, 1986).
The source made the active and inactive calls. The rule behind the calls is not given here.

Key:
[1] = target: T1, Neutrophil elastase (Homo sapiens) (UniProt P08246); assay: Compound was evaluated for the inhibitory activity against human Leukocyte elastase; Inactive
T1 sequence (whole entry): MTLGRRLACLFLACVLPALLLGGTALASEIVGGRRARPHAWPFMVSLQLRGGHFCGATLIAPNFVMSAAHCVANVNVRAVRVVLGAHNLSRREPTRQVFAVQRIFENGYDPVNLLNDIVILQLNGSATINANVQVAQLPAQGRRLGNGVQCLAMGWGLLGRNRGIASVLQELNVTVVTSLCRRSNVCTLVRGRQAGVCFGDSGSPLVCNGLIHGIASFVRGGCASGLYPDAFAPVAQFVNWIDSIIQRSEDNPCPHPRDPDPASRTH
In short: (§1)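 Human leukocyte elastase (enzyme stock 3.4 × 10⁻⁵ M in pH 5.5 acetate) incubated at 25 °C with inhibitor (DMSO stock 3.4 × 10⁻⁴ M) in Tris buffer pH 7.2. The inhibitor:enzyme ratio was 10–50. Aliquots taken over time were added to MeOSuc-Ala-Ala-Pro-Val-pNA (stock 3.15 × 10⁻² M). Residual activity was read at 410 nm for 2 min after 30 s, against a DMSO control.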

[2] = target: T1, Neutrophil elastase (Homo sapiens); assay: Inhibitory activity against human Leukocyte elastase; inactive (at 243-fold excess of inhibitor over enzyme)
[3] = target: T1, Neutrophil elastase (Homo sapiens); assay: Inhibitory activity against human Leukocyte elastase; in short: as §1

Compound | K obs / 1 [3] [M⁻¹ s⁻¹] | other results
O=C(Nc1cccc(F)c1)n1ccnc1 |  | K obs / 1 [1]: inactive
O=C(Nc1ccc(C(F)(F)F)cc1)S(=O)(=O)O |  | K obs / 1 [2]: inactive
O=C(Nc1cccc(C(F)(F)F)c1)S(=O)(=O)O |  | K obs / 1 [2]: inactive
COC(=O)C(Cc1cccc(C(F)(F)F)c1)NC(=O)n1ccnc1 (centres undefined) | 1100 | 
COC(=O)C(Cc1ccccc1)NC(=O)n1ccnc1 (centres undefined) | 2070 | 
O=C(NCCc1cccc(F)c1)S(=O)(=O)O | 18 | 
O=C(Nc1ccccc1)S(=O)(=O)O |  | K obs / 1 [2]: inactive
O=C(Nc1cn(-c2cccc(C(F)(F)F)c2)cn1)ON1C(=O)CCC1=O | 13500 | 
O=C(Nc1cccc(Cl)c1)S(=O)(=O)O |  | K obs / 1 [2]: inactive
O=C(Nc1ccccc1C(F)(F)F)n1ccnc1 |  | K obs / 1 [1]: inactive
O=C(NCCc1cccc(C(F)(F)F)c1)n1ccnc1 | 483 | 
O=C(Nc1cn(-c2cccc(C(F)(F)F)c2)cn1)n1ccccc1=O | 11700 | 
COC(=O)C(Cc1ccccc1)NC(=O)S(=O)(=O)O (racemic) | 550 | 
O=C(NCc1ccc(C(F)(F)F)cc1)n1ccnc1 |  | K obs / 1 [1]: inactive
COC(=O)C(Cc1cccc(F)c1)NC(=O)n1ccnc1 (centres undefined) | 318 | 
O=C(Nc1cccc(F)c1)S(=O)(=O)O |  | K obs / 1 [2]: inactive
O=C(NCCc1ccccc1)n1ccnc1 | 35 | 

Compound | K obs / 1 [3] [M⁻¹ s⁻¹] | other results
O=C(Nc1ccccc1C(F)(F)F)S(=O)(=O)O |  | K obs / 1 [2]: inactive
COC(=O)C(Cc1cccc(C(F)(F)F)c1)NC(=O)S(=O)(=O)O (racemic) | 13 | 
O=C(Nc1cn(-c2ccccc2)cn1)ON1C(=O)CCC1=O | 927 | 
COC(=O)C(Cc1cccc(F)c1)NC(=O)S(=O)(=O)O (racemic) | 57 | 
O=C(NCCc1ccccc1)S(=O)(=O)O | 4 | 
O=C(NCCc1cccc(F)c1)n1ccnc1 | 38 | 
O=C(NCc1cccc(F)c1)S(=O)(=O)O |  | K obs / 1 [2]: inactive
O=C(Nc1cccc(C(F)(F)F)c1)n1ccnc1 |  | K obs / 1 [1]: inactive
O=C(NCc1cccc(C(F)(F)F)c1)n1ccnc1 |  | K obs / 1 [1]: inactive
COC(=O)C(Cc1ccccc1)NC(=O)n1ccccc1=O (centres undefined) | 2330 | 
O=C(Nc1ccc(Cl)cc1)S(=O)(=O)O |  | K obs / 1 [2]: inactive
COC(=O)C(Cc1ccccc1)NC(=O)ON1C(=O)CCC1=O (centres undefined) | 6640 | 
O=C(Nc1cn(-c2cccc(F)c2)cn1)ON1C(=O)CCC1=O | 823 | 
O=C(Nc1cn(-c2cccc(F)c2)cn1)n1ccccc1=O | 317 | 
O=C(Nc1cn(-c2ccccc2)cn1)n1ccccc1=O | 500 | 
O=C(NCc1cccc(C(F)(F)F)c1)S(=O)(=O)O |  | K obs / 1 [2]: inactive
O=C(NCc1cccc(F)c1)n1ccnc1 |  | K obs / 1 [1]: inactive
